High-throughput results as filed in PubChem.
MPTP inh – inhibitors of mitochondrial permeability transition pore; hit rate 1.4% among 360,000; inhibition, % at 10 µM; isolated mouse mitochondria, Ca2+ swelling absorbance, 30 min;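 active = inhibition of 50% or more, scaled per plate between neutral and stimulator controls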
Jurkat NFkB inh – lowers PMA/ionomycin-induced NF-kB signal in Jurkat cells; PMA/ionomycin-induced NF-kB luciferase reporter, luminescence; inhibition, % at 4 µM; hit rate 0.53% among 330,000; AID 435003; in the data active = inhibition above about 50%
NR2E3 ag-1 – activates human NR2E3 receptor | CHO-S Gal4-NCOR/VP16-NR2E3 two-hybrid, luciferase | inhibition of corepressor binding, % at 3.98 µM | hit rate 0.35% among 360,000 | AID 602229;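 active = inhibition above the mean of all tested compounds plus 3 SD, cut at about 70% in these data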;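 also: higher means lower luciferase signal from less NR2E3 corepressor binding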
Target sequence (Q9Y5X4 whole entry, looked up, the tested form may be a part): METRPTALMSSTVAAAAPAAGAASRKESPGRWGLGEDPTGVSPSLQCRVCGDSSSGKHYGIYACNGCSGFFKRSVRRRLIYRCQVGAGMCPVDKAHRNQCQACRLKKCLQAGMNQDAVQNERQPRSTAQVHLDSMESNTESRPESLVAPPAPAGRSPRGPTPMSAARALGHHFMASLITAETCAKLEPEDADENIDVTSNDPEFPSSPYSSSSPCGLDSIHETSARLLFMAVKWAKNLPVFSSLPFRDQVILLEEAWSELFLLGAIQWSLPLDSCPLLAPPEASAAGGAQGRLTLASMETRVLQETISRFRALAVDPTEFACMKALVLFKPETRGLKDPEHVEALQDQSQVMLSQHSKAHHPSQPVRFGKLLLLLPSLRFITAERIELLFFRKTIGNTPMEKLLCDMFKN
697 NFkB inh – inhibitors of the PMA/ionomycin-induced NF-kB reporter in 697 B cells. 697 B-cell NF-kB luciferase reporter, 16 h. inhibition, % at 4 µM. hit rate 0.33% among 330,000. AID 435022; in the data active = inhibition above about 35%
aDG glyco act – increases alpha dystroglycan glycosylation. Pro5-aDG cells, alpha-DG glycosylation AlphaScreen (IIH6); 0% Pro5, 100% B10-LARGE cell signal. activation, % at 10 µM. hit rate 0.22% among 360,000;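 active = activation of at least 8% versus controls, or a plate z-score of at least 8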;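 also: Pro5 are CHO cells carrying HIG-tagged alpha-DG that lacks glycosylation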
NR2E3 ag-2 – activates human photoreceptor nuclear receptor NR2E3. Q9Y5X4. GST-NR2E3/biotin-RetCOR TR-FRET, 1536-well. inhibition of corepressor binding, % at 4.78 µM. hit rate 0.12% among 320,000. AID 2300;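 active = percent inhibition above the cutoff of mean plus 3 SD of all tested compounds, set per screening campaign, cut at about 20% in these data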
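Test system – NR2E3–RetCOR corepressor complex · Quantity – NR2E3 fusion 1.35 nM · Buffer or medium – Tris pH 7.5 · Incubation – Compound–protein incubation for 5 h at 4 °C · Technique – TR-FRET, Eu(K)-anti-GST donor, streptavidin-D2 acceptor, ex 340, em 617/671 nm · Evaluation – percent inhibition of 671/617 nm emission ratio versus biotin and DMSO controls · Plate – 1536-well format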
NR2E3 ag confirm – confirmation of human NR2E3 agonists | inhibition, % at 3.98 µM | hit rate 51% among 2,300 | CHO-S mammalian two-hybrid NR2E3-NCOR, luciferase luminescence | shares compounds with NR2E3 ag-1;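 active = average inhibition above a cutoff equal to the mean inhibition of all tested compounds plus one SD, cut at about 70% in these data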
VP16 counter – counter-screen for NR2E3 agonists: GAL4-VP16 reporter inhibitors; shares compounds with NR2E3 ag-1; CHO-S GAL4-VP16 luciferase reporter, luminescence; inhibition, % at 3.98 µM; hit rate 29% among 2,300; AID 624379;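 active = mean inhibition above a cutoff equal to the average over all tested compounds plus one standard deviation, cut at about 70% in these data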;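 also: luciferase from a UAS reporter driven by GAL4-VP16 transactivation; higher means less reporter light so more repression of VP16 activity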
Hits are given with their value; . = inactive; / = no result shown. An excerpt weighted towards active compounds, which were near 2.4% of everything screened.

SMILES	MPTP inh	Jurkat NFkB inh	NR2E3 ag-1	697 NFkB inh	aDG glyco act	NR2E3 ag-2	NR2E3 ag confirm	VP16 counter
Cc1ccc(-c2nc(C)sc2CC(=O)OCC(=O)Nc2ccc(F)c(Cl)c2)cc1	.	.	.	.	.	.	/	/
c1ccc(-c2nc(NCC3CCCO3)c3ccccc3n2)nc1 (stereo unspecified)	.	.	88.7	.	.	.	.	.
COc1ccc(CNS(=O)(=O)c2ccc3c(c2)N(C(C)=O)CC(C)S3)cc1 (stereo unspecified)	.	.	.	.	.	.	.	.
COc1cccc(CNc2ncnc3cc(Cl)ccc23)c1	.	/	.	/	.	/	83.7	.
Cc1ccc(O)c(-c2cc(C(F)(F)C(F)F)nc(-c3ccccc3)n2)c1	.	.	.	.	.	.	/	/
O=S(=O)(Nc1nc(-c2ccccc2)cs1)c1cccc(C(F)(F)F)c1	.	.	70.6	.	.	.	87.9	75.5
CCc1ccc(CNC(=O)c2cc3c(C)nc4ccccc4c3o2)cc1	.	.	93.6	.	.	.	95.2	86.5
COc1ccc(-c2nc(-c3cccc(C)c3)no2)cc1OC	.	.	.	.	.	.	/	/
Fc1cccc(CNc2ncnc3cc(Cl)ccc23)c1F	.	.	82.5	.	.	.	.	.
Cc1oc(-c2ccc(Cl)cc2)nc1CN1CCC(C(=O)N2CCc3ccccc3C2)CC1	.	.	.	.	.	.	/	/
O=C(c1cncc(Br)c1)N1CCCc2ccccc21	.	.	74	.	.	.	.	.
Cc1ccc(Cc2c(-c3ccc(C)cc3)nc3c(Cl)cc(C(F)(F)F)cn23)cc1	.	/	.	/	.	/	.	.
NC(=O)C(c1ccc(Cl)cc1)c1ccc(Sc2ccc(Cl)cc2)nn1 (stereo unspecified)	.	.	.	.	.	.	87.2	.
Cc1ccc(NC(=S)N2CCN(c3ccccc3F)CC2)c(C)c1	.	.	.	.	.	.	/	/
CN1CCN(NC(=S)Nc2ccc(Oc3ccccc3)cc2)CC1	.	.	.	.	.	.	/	/
CC(=O)Nc1cccc(NC(=O)CSc2nc(=O)n(CCCN3CCOCC3)c3c2CCC3)c1	.	.	.	.	.	.	/	/
Cc1ccnc(NC(=S)N2CCN(c3cccc(C(F)(F)F)c3)CC2)c1	.	.	84	.	.	.	91	.
CC1(C(=O)NCc2ccccc2)CN(S(C)(=O)=O)CC(=O)N1Cc1cccc(F)c1 (stereo unspecified)	.	/	/	/	.	/	/	/
C=CCn1c(SCC(=O)NC2(C#N)CCCCC2)nnc1-c1ccncc1	.	.	.	.	.	.	/	/
CCOc1ccc(NC(=S)N2CCC(C(=O)c3ccc(OC)cc3)CC2)cc1	.	/	.	/	.	/	/	/
COCCN1C(=O)COc2ccccc2C1C(=O)NC(C)(C)C (stereo unspecified)	.	/	.	/	.	/	/	/
OCCCCCNc1ncnc2ccccc12	.	.	79.3	.	.	.	.	.
CCN(Cc1nc2cc(Cl)ccc2c(=O)[nH]1)C(=O)c1cc(C2CC2)nn1-c1ccccc1	.	.	.	.	.	/	/	/
COc1cc(/C=N/NC(=O)c2[nH]nc3c2CCc2ccccc2-3)ccc1O	.	.	.	.	.	.	.	.
Cc1cc(N2CCC(C)CC2)nc(-n2nc(C)cc2C)n1	.	.	94	.	.	.	.	.
SMILES	MPTP inh	Jurkat NFkB inh	NR2E3 ag-1	697 NFkB inh	aDG glyco act	NR2E3 ag-2	NR2E3 ag confirm	VP16 counter
CN(C)S(=O)(=O)c1ccc(NC(=O)N2CCN(c3cccc(C(F)(F)F)c3)CC2)cc1	.	.	.	.	.	.	80	.
CCC1=NN(C(=O)c2ccc(C)cc2)C(O)(c2ccc(Br)cc2)C1 (stereo unspecified)	.	.	.	.	.	.	/	/
CC(=O)c1c(C)[nH]c(C(=O)COc2cc(C)ccc2C(C)C)c1C	.	.	85.2	.	.	.	91.3	78.8
CC(O)(c1ccc(F)c(F)c1)c1nc(-c2cc3ccccc3o2)cs1 (stereo unspecified)	.	/	.	/	.	/	.	.
O=C(NCc1ccc(C(F)(F)F)cc1)C1CC(c2ccc(C(F)(F)F)cc2)=NO1 (stereo unspecified)	.	.	81	.	.	.	81	.
CC(=O)Nc1ccc(OCc2cccc3ccccc23)cc1	.	.	.	.	.	.	.	.
Cc1cccc(NC(=O)C2CCN(C(=O)[C@@H]3Cc4ccccc4CN3)CC2)c1	.	.	.	.	.	.	/	/
OC(CSc1nnnn1-c1ccccc1)Cn1c2ccccc2c2ccccc21 (stereo unspecified)	.	/	.	/	.	/	/	/
O=C(CCN1CCCCC1)N/N=C/c1c[nH]c2ccccc12	.	.	.	.	.	.	/	/
COc1cccc(Cn2nnc(C(=O)Nc3cc(C)ccc3OC)c2N)c1	.	.	.	.	.	.	.	.
O=C(/C=C/Nc1ccc(F)cc1F)c1ccco1	.	.	.	.	.	.	/	/
CCc1ccc(S(=O)(=O)Nc2cc3c(cc2C)n(C)c(=O)n3C)cc1	.	.	98	.	.	.	83	.
Cc1ccc2c(c1C)-c1c(ccc(C)c1C)C(=O)C2=O	.	/	.	/	.	/	.	.
Cc1ccc(S(=O)(=O)n2ccc3c(OCCOCCSCC(NC(=O)OC(C)(C)C)C(=O)O)cccc32)cc1 (stereo unspecified)	.	.	.	.	.	.	/	/
CN(C)N1C(=O)C2C3C=CC(O3)C2C1=O (stereo unspecified)	.	/	.	/	.	/	/	/
COc1ccc(/C=N/N=C2/SCC(=O)N2Cc2ccccc2)cc1	.	.	.	.	.	.	/	/
COc1ccc(C(=O)NC(=S)N2CCCC2)cc1	.	.	.	.	.	.	/	/
CNc1nc(Nc2ccc(C)cc2C)c2sccc2n1	.	/	.	/	.	/	.	.
Cc1oc2c(c1C(=O)O)C(=O)c1ccccc1C2=O	.	.	.	.	.	.	/	/
O=C(NC(=S)Nc1cccnc1)c1cccs1	.	.	.	.	.	.	/	/
COc1ccc(-n2ccn3c(CCC(=O)N4CCN(c5cccc(C)c5C)CC4)nnc3c2=O)cc1	.	.	.	.	.	.	/	/
CC(=O)N1CCc2cc(S(=O)(=O)NCc3ccc(C)cc3)ccc21	.	.	.	.	.	.	.	.
CCOC(=O)c1cccc(C2=CC(=O)C[C@H](c3ccc(OC)cc3)C2)c1	.	.	.	.	.	.	/	/
CC1=NN(C(N)=S)C(=O)C1N=Nc1c(Cl)cc([N+](=O)[O-])cc1Cl (stereo unspecified)	.	.	83	.	.	.	.	.
O=C(NCCc1ccc(C(F)(F)F)cc1)c1ccc(Cl)nc1	.	.	.	.	.	.	/	/
